RGS4 pot – RGS4 potentiation or activation; 310,000 compounds, 0.92% hits; HEK293 M3R/inducible RGS4, carbachol calcium flux Fluo4; hits give low values; B-score at 10 µM;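 active = B-score of the integrated calcium signal more than 4 SD below the library mean, with starting fluorescence not abnormally high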;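 note: negative B-score means reduced calcium response which marks RGS4 activation or potentiation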
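Test system: HEK293 cells with stable M3R and inducible RGS4; also added: carbachol at ECmax as muscarinic agonist stimulus; schedule: dye loading 30 min 37 °C, buffer rest 30 min RT; technique: kinetic calcium fluorescence imaging with Fluo4-AM dye, 2 µM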
MrgX1 antagonist – blocks BAM8-22 activation of human MrgX1 receptor; Q96LB2; 310,000 compounds, 1.3% hits; MRGX1-HEK293 calcium flux, Fluo-4, BAM8-22 antagonism; hits give low values; B-score at 10 µM;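 active = calcium-response B-score plate-corrected more than 3 library SD below zero, starting fluorescence within 5 deviations, no agonist response on first addition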;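 note: peak minus trough fluorescence over baseline after final BAM8-22 challenge near maximal dose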
Target sequence (Q96LB2 whole entry, looked up): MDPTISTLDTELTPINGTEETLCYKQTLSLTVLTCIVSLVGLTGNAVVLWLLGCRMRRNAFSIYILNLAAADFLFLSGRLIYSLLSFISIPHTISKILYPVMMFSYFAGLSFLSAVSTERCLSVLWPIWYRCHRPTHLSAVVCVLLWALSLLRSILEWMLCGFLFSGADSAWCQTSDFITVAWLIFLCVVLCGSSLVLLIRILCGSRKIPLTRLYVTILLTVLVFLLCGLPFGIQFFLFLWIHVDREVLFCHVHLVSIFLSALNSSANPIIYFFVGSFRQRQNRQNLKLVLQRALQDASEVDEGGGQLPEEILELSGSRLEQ
RGS4 inh – human RGS4 inhibition; P49798; HEK293 M3R/RGS4 inducible, Fluo-4 calcium flux; hits give high values; triggered by carbachol at its EC20; B-score at 10 µM; 310,000 compounds, 0.45% hits;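 active = B-score, a plate-corrected calcium signal, over three deviations above library mean, with baseline fluorescence within five deviations of library mean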;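 note: RGS4 expression induced by doxycycline in cells with stable M3 receptor; B-score is computed from the integrated fluorescence ratio over baseline after carbachol; higher B-score means a larger calcium signal and so more RGS4 inhibition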
Target sequence (P49798 whole entry, looked up): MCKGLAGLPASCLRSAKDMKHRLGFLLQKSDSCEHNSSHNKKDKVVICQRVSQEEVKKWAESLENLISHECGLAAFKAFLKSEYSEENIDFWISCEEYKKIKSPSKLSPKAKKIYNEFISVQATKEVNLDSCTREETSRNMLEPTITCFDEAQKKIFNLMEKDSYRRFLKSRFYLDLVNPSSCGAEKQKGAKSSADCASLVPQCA
MrgX1 ag – agonists of human MrgX1 receptor; 310,000 compounds, 0.44% hits; MrgX1-HEK293 cells, Fluo-4 calcium fluorescence, agonist mode; hits give high values; B-score at 10 µM; AID 588627;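 active = calcium response B-score plate-corrected fluorescence ratio at least 3 library SD, with starting fluorescence B-score inside 5 SD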
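Test system: HEK293 cells stably expressing human MrgX1 receptor; amount: 15,000 cells per well; doses: compound delivered in addition one of three; times: overnight plating before 1 h dye loading; detection: Fluo-4 NW calcium-flux fluorescence, kinetic read; read-out basis: B-scored fluorescence response ratio; controls: positive and negative controls per plate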
MrgX1 PAM – allosterically activates human MrgX1 receptor signaling. Q96LB2. MrgX1-HEK293, Fluo-4 calcium flux, FDSS; hits give high values. B-score at 10 µM. 310,000 compounds, 0.63% hits. AID 588675;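 active = plate-corrected calcium response at least 3 library SD above typical, normal starting fluorescence, not activating the receptor alone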;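 note: compound read alongside a low EC10 to EC30 dose of BAM8-22 agonist; peak minus trough fluorescence over baseline measured at the second addition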
A number is an active result; - = inactive; . = not tested or not shown. Most compounds without a hit are left out; they make up all but 3.5% or so of the library.

SMILES | RGS4 pot | MrgX1 antagonist | RGS4 inh | MrgX1 ag | MrgX1 PAM
CCCCN(C)CCNC(=O)C(NC(=O)C1CCC(C)CC1)C(C)C (stereo not drawn) | - | - | - | - | -
Cc1ccc(C)c(NC(=O)C(Sc2nc3ccccc3c(=O)n2CC(C)C)c2ccccc2)c1 (stereo not drawn) | -7.3 | - | - | - | -
COc1cc(S(=O)(=O)Nc2ccc(C)cc2)ccc1N=Cc1c(C)c(C#N)c(=O)n(C)c1O | -8.58 | - | - | - | -
O=C(Nc1cccc(Cl)c1)Nc1ccc2nccnc2c1 | - | -4.73 | - | - | -
CC(NC(=O)COc1ccc(/C=N/NC(=O)CO)cc1)c1ccccc1 (stereo not drawn) | - | - | - | - | -
COc1ccc(C2(c3ccc(OC)cc3)NC(=O)N(CC(=O)Nc3ccc(C(=O)N(C)C)cc3)C2=O)cc1 | - | -6.4 | - | - | -
O=C(NCc1ccccc1)C(c1c(F)cccc1Cl)N(C(=O)c1csnn1)C1CC1 (stereo not drawn) | - | - | - | - | -
COc1ccc(N=c2ssnc2Cl)cc1 | - | - | - | 27 | -
COc1ccc(N(CC(O)CN2CCOCC2)S(=O)(=O)c2ccccc2)cc1 (stereo not drawn) | - | - | - | - | -
NNC(=O)c1ccc(CSc2nc3ccccc3s2)cc1 | - | - | - | - | -
Cc1onc(C(=O)NC(C)c2ccccc2)c1[N+](=O)[O-] (stereo not drawn) | - | - | - | - | -
COc1ccc(OC)c(-c2cnc(OC(C)(C)C)nc2OC(C)(C)C)c1 | - | - | - | - | -
COc1cccc(C2=CC(c3ccccc3)n3ncnc3N2)c1 (stereo not drawn) | - | - | - | - | 15.4
O=C(O)CCCCCN1C(=O)/C(=C/c2ccncc2)SC1=S | - | - | - | 32.1 | -
Cc1ccc2cc(CN(C(=O)c3ccco3)c3cccc(C)c3C)c(=O)[nH]c2c1 | - | - | - | - | -
Cc1ccccc1OCCSCc1nc2ccccc2[nH]1 | - | - | - | - | -
COc1ccccc1-n1cnnc1SCC(=O)c1cc(C)n(Cc2cccs2)c1C | - | - | - | - | -
CCOC(=O)C1=NNC(C(=O)c2ccc(Cl)cc2)C1c1ccccc1 (stereo not drawn) | - | - | - | - | -
N#C/C(=C\c1cccnc1)c1nc2c(s1)CCCC2 | - | -5.5 | - | - | -
C[C@]12C=CC(=O)C=C1CC[C@@H]1C2=CC[C@]2(C)[C@@H](C(=O)CN3CCN(c4cc(N5CCCC5)nc(N5CCCC5)n4)CC3)CC[C@@H]12 | - | - | - | 38 | -
COc1ccc(Cl)cc1-n1c(C)cc(C=O)c1C | - | - | - | - | 7.8
O=C1CC[C@@H](OCc2ccccc2)CCN1CC[C@H](Sc1ccccc1)c1ccccc1 | - | - | - | - | -
Nc1ccc(C(=O)O)c(O)c1 | - | - | - | - | -
Cc1ccc(S(=O)(=O)N2[C@@H](c3cccc(Cl)c3)C(C(=O)O)=CC[C@H]2c2ccc3c(c2)OCO3)cc1 | . | - | . | - | 7
Cc1nc(NCCc2ccc(F)cc2)c(C#N)c(C)c1[N+](=O)[O-] | - | - | - | 38 | -
SMILES | RGS4 pot | MrgX1 antagonist | RGS4 inh | MrgX1 ag | MrgX1 PAM
Cc1cc(C)c2nc(N3CCC(C(=O)NCC4CCCO4)CC3)sc2c1 (stereo not drawn) | - | - | - | - | -
O=C(CCl)N=c1sccn1Cc1ccccc1Cl | -7.3 | - | - | - | -
S=C1N(c2ccccc2)C(c2ccc(Cl)cc2)N2CCCN12 (stereo not drawn) | -7.2 | - | - | - | -
O=C1NCC(c2ccccc2)C1C(=O)N/N=C\c1ccc(-c2cccc(Cl)c2Cl)o1 (stereo not drawn) | - | - | - | - | -
CCOc1ccc(N2CC(=O)Nc3ccccc3NCC2=O)cc1 | - | -5.92 | - | - | -
CCOCCCNc1nc2c(C)cccn2c(=O)c1/C=C1\SC(=S)N(CC(C)C)C1=O | - | -6.8 | - | - | -
O=C(COc1ccc(Br)cc1CNCCCN1CCOCC1)Nc1ccccc1 | - | - | - | - | -
COc1ccc(C(=O)CSc2n[nH]c(C)n2)cc1[N+](=O)[O-] | - | - | - | - | -
O=C(Nc1ccc(Br)c(C(F)(F)F)c1)c1ccccc1 | - | - | - | - | -
COc1ccccc1CNc1ncccn1 | - | - | - | - | -
CC(C[N+](C)(C)C)OC(=O)C1(c2ccccc2)CCCC1 (stereo not drawn) | -10.1 | - | - | - | -
CCCCOc1ccc(/C=N/NC(=O)c2csc(C)c2C)cc1 | -8.59 | - | - | - | -
CCOC(=O)/C(=N/Nc1ccc(C)cc1)S(=O)(=O)c1ccc(Cl)cc1 | -8 | - | - | - | -
C/C(=N\NC(=O)CCC(=O)Nc1ccc(C)c(C)c1)C1CC1 | - | - | - | - | -
O=C(OCC(=O)c1ccc(Cl)s1)c1cnccn1 | - | - | - | - | -
CCn1c(=O)n(CC)c2cc(N3CCCC3)c(NC(=O)c3cccc(Cl)c3)cc21 | - | - | - | - | -
Cc1nnc(NC(=O)c2ccc(S(=O)(=O)N3CC(C)OC(C)C3)cc2)o1 (stereo not drawn) | - | - | - | - | -
COc1ccc(NC(=O)CN(c2cc(C)cc(C)c2)S(=O)(=O)c2c(C)n[nH]c2C)cc1 | . | - | . | - | -
COc1cc(C(=O)Nc2cnc(NC(=O)C(C)C)cc2C)cc(OC)c1OC | - | -5.7 | - | - | -
C=CCS/C(N)=N\N=C\c1c(O)ccc2ccccc12 | - | - | - | - | -
N#Cc1ccccc1Oc1ccccc1C=O | - | - | - | 27 | -
O=S(=O)(NCC(c1cccs1)N1CCc2ccccc2C1)c1ccccc1 (stereo not drawn) | - | - | - | - | -
CC(C)(C)c1ccc(/C=C/C(=O)Nc2nncs2)cc1 | - | -4.84 | - | - | -
CCOC(=O)C(CC)(CCC(=O)O)c1csc(Nc2ccc(C)cc2)n1 (stereo not drawn) | - | -7.39 | - | - | -
CCOC(=O)c1c(NC(=O)c2cc3n(n2)C(C(F)(F)F)CC(c2cccs2)N3)sc(C)c1C (stereo not drawn) | - | - | - | - | -
SMILES | RGS4 pot | MrgX1 antagonist | RGS4 inh | MrgX1 ag | MrgX1 PAM
C1=CN2CCC1C(c1ccccc1)C2 (stereo not drawn) | -7.34 | - | - | - | -
Cc1ccc(C)c(N2C(=N)S/C(=C\c3ccc(-c4ccccc4C(=O)O)o3)C2=O)c1 | - | - | - | - | 12
COc1ccc(C(=O)Nc2c(N)nc(SCC(=O)Nc3ccc(NC(C)=O)cc3)[nH]c2=O)cc1 | - | -4.92 | - | - | -
Cc1ccccc1Cn1ccc(NC(=O)c2cnn3c(C(F)(F)F)cc(-c4ccco4)nc23)n1 | -7.5 | - | - | - | -
O=S(=O)(c1cccs1)N1CCN(c2ccccc2)CC1 | - | - | - | - | -
O=C(/C=C/c1ccccc1Cl)c1cccnc1 | - | - | - | 28 | -
CCC(=O)Nc1ccc(NC(=O)CSc2nnnn2Cc2ccccc2)cc1C | - | . | - | . | .
O=C1c2ccccc2C(=O)C2OC12 (stereo not drawn) | - | - | 22 | 43 | -
